≈ marks a conversion by molar mass, not a printed value. Calls of active or inactive are those of the source. No cut-off for these calls is given here.
How the values were obtained:
Staphylococcus aureus [1] = assay: Antibacterial activity against methicillin-resistant Staphylococcus aureus C7 measured after overnight incubation by broth double-dilution method; type: functional
In short: (§1)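 MIC by broth double-dilution in liquid Mueller-Hinton medium. Values are reported in µg/mL.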

Staphylococcus aureus [2] = assay: Antibacterial activity against methicillin-resistant Staphylococcus aureus NRS51 measured after overnight incubation by broth double-dilution method; type: functional; in short: as §1
Staphylococcus aureus [3] = assay: Antibacterial activity against methicillin-resistant Staphylococcus aureus ATCC 33591 measured after overnight incubation by broth double-dilution method; type: functional; in short: as §1
Staphylococcus aureus [4] = assay: Antibiofilm activity against methicillin-sensitive Staphylococcus aureus ATCC 6538 assessed as reduction of biofilm at […] measured after 24 hrs by crystal violet staining based method relative to control; type: functional; set-up: scale not given: the % may be the effect or the level left
Staphylococcus aureus [5] = assay: Antibacterial activity against methicillin-resistant Staphylococcus aureus NRS4 measured after overnight incubation by broth double-dilution method; type: functional; in short: as §1
Staphylococcus aureus [6] = assay: Antibacterial activity against methicillin-resistant Staphylococcus aureus USA600 measured after overnight incubation by broth double-dilution method; type: functional; in short: as §1
[7] = tested on: Staphylococcus epidermidis; assay: Antibacterial activity against Staphylococcus epidermidis ATCC 35984 measured after overnight incubation by broth double-dilution method; type: functional; settings: RP62A
In short: (§2)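 MIC by broth double-dilution in Mueller-Hinton medium. Re-testing at the time-kill inoculum used 1×10^6 CFU/mL.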

Staphylococcus aureus [8] = assay: Antibacterial activity against methicillin-resistant Staphylococcus aureus G6 measured after overnight incubation by broth double-dilution method; type: functional; in short: as §1
Enterococcus faecalis [9] = assay: Antibacterial activity against Enterococcus faecalis ATCC 29212 measured after overnight incubation by broth double-dilution method; type: functional; in short: as §2
Staphylococcus aureus [10] = assay: Antibacterial activity against methicillin-resistant Staphylococcus aureus S22 measured after overnight incubation by broth double-dilution method; type: functional; in short: as §1
Staphylococcus aureus [11] = assay: Antibacterial activity against methicillin-resistant Staphylococcus aureus USA200 measured after overnight incubation by broth double-dilution method; type: functional; in short: as §1
Staphylococcus aureus [12] = assay: Antibacterial activity against methicillin-resistant Staphylococcus aureus USA100 measured after overnight incubation by broth double-dilution method; type: functional; in short: as §1
[13] = tested on: Staphylococcus epidermidis; assay: Antibiofilm activity against Staphylococcus epidermidis ATCC 35984 assessed as reduction of biofilm at […] ug/ml measured after 24 hrs by crystal violet staining based method relative to control; type: functional, RP62A; set-up: scale not given: the % may be the effect or the level left
Staphylococcus aureus [14] = assay: Antibacterial activity against methicillin-resistant Staphylococcus aureus USA300 measured after overnight incubation by broth double-dilution method; type: functional; in short: as §1
Staphylococcus aureus [15] = assay: Antibacterial activity against methicillin-resistant Staphylococcus aureus S24 measured after overnight incubation by broth double-dilution method; type: functional; in short: as §1
Staphylococcus aureus [16] = assay: Antibacterial activity against methicillin-sensitive Staphylococcus aureus ATCC 6538 measured after overnight incubation by broth double-dilution method; type: functional; in short: as §1
[17] = Cytotoxicity against HEK293 cells assessed as cell death at […] measured after 24 hrs by resazurin dye-based fluorescence analysis relative to untreated control; type: toxicity; settings: human, hek293, 24 h
Staphylococcus aureus [18] = assay: Antibacterial activity against methicillin-resistant Staphylococcus aureus BRS3 measured after overnight incubation by broth double-dilution method; type: functional; in short: as §1
Staphylococcus aureus [19] = assay: Antibacterial activity against methicillin-resistant Staphylococcus aureus C14 measured after overnight incubation by broth double-dilution method; type: functional; in short: as §1
Staphylococcus aureus [20] = assay: Antibacterial activity against methicillin-sensitive Staphylococcus aureus ATCC 25923 measured after overnight incubation by broth double-dilution method; type: functional; in short: as §1
Listeria monocytogenes = assay: Antibacterial activity against Listeria monocytogenes ATCC 19115 measured after overnight incubation by broth double-dilution method; type: functional; in short: as §2
Staphylococcus aureus [21] = assay: Antibacterial activity against methicillin-resistant Staphylococcus aureus S14 measured after overnight incubation by broth double-dilution method; type: functional; in short: as §1
Staphylococcus aureus [22] = assay: Antibacterial activity against methicillin-resistant Staphylococcus aureus C2 measured after overnight incubation by broth double-dilution method; type: functional; in short: as §1
Staphylococcus aureus [23] = assay: Antibacterial activity against methicillin-resistant Staphylococcus aureus C16 measured after overnight incubation by broth double-dilution method; type: functional; in short: as §1
Staphylococcus aureus [24] = assay: Antibacterial activity against methicillin-sensitive Staphylococcus aureus ATCC 29213 measured after overnight incubation by broth double-dilution method; type: functional; in short: as §1
Staphylococcus aureus [25] = assay: Antibacterial activity against methicillin-resistant Staphylococcus aureus G14 measured after overnight incubation by broth double-dilution method; type: functional; in short: as §1
Staphylococcus aureus [26] = assay: Antibacterial activity against methicillin-resistant Staphylococcus aureus 2 measured after overnight incubation by broth double-dilution method; type: functional; in short: as §1
Staphylococcus aureus [27] = assay: Antibacterial activity against methicillin-resistant Staphylococcus aureus NRS77 measured after overnight incubation by broth double-dilution method; type: functional; in short: as §1
Staphylococcus aureus [28] = assay: Antibacterial activity against methicillin-resistant Staphylococcus aureus C1 measured after overnight incubation by broth double-dilution method; type: functional; in short: as §1
Enterococcus = assay: Antibacterial activity against Vancomycin-resistant Enterococcus measured after overnight incubation by broth double-dilution method; type: functional; in short: as §1
Enterococcus faecium = assay: Antibacterial activity against Enterococcus faecium BM4105-RF measured after overnight incubation by broth double-dilution method; type: functional; in short: as §1
Staphylococcus aureus [29] = assay: Antibacterial activity against methicillin-resistant Staphylococcus aureus G1 measured after overnight incubation by broth double-dilution method; type: functional; in short: as §1
[30] = tested on: Mycolicibacterium smegmatis; assay: Antibacterial activity against Mycobacterium smegmatis MC2-155 measured after overnight incubation by broth double-dilution method; type: functional; settings: str. MC2 155; in short: as §1
Staphylococcus aureus [31] = assay: Antibacterial activity against methicillin-resistant Staphylococcus aureus 1 measured after overnight incubation by broth double-dilution method; type: functional; in short: as §1
Enterococcus faecalis [32] = assay: Antibacterial activity against Enterococcus faecalis ATCC 49533 measured after overnight incubation by broth double-dilution method; type: functional; in short: as §2
Staphylococcus aureus [33] = assay: Antibacterial activity against methicillin-resistant Staphylococcus aureus S17 measured after overnight incubation by broth double-dilution method; type: functional; in short: as §1
Staphylococcus aureus [34] = assay: Antibacterial activity against methicillin-resistant Staphylococcus aureus G12 measured after overnight incubation by broth double-dilution method; type: functional; in short: as §1
Staphylococcus aureus [35] = assay: Antibacterial activity against methicillin-resistant Staphylococcus aureus C19 measured after overnight incubation by broth double-dilution method; type: functional; in short: as §1
Staphylococcus aureus [36] = assay: Bacteriostatic activity against methicillin-resistant Staphylococcus aureus S22 at MIC measured up to 3 to 6 hrs by time kill analysis; type: functional
Staphylococcus aureus [37] = assay: Antibacterial activity against methicillin-resistant Staphylococcus aureus S22 using 1 10^6CFU/ml measured after overnight incubation by broth double-dilution method; type: functional
Mus musculus = organism: Mus musculus; assay: Cytotoxicity against mouse RBCs assessed as hemolysis at 0.24 to 31.2 ug/ml measured after 1 hr; type: toxicity; settings: erythrocyte
In short: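 Murine red blood cells were exposed to compounds at various concentrations, with amikacin as a control. Percent hemolysis was scored against untreated cells (0%) and 1% Triton X (100%).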

[38] = tested on: Staphylococcus epidermidis RP62A; assay: Inhibition of thioredoxin reductase in Staphylococcus epidermidis ATCC 35984 assessed as induction of ROS production at 1 to 4 times MIC measured after 1 hr by DCFH-DA staining-based fluorescence microscopic analysis
In short: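 Untreated cells served as the negative control and 1 mM H2O2 as the positive control. Cells were stained with DCFH-DA (40 µg/mL) and ROS were visualized by fluorescence microscopy.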

Staphylococcus aureus [39] = assay: Bacteriostatic activity against methicillin-resistant Staphylococcus aureus S22 at 0.5 times MIC measured up to 3 to 6 hrs by time kill analysis; type: functional
[40] = Cytotoxicity against mouse RBCs assessed as hemolysis up to […] measured after 1 hr; type: toxicity, Erythrocyte; settings: mouse red blood cells, read-out: Activity
Staphylococcus aureus [41] = assay: Bacteriostatic activity against methicillin-resistant Staphylococcus aureus S22 at 4 times MIC measured after 24 hrs by time kill analysis; type: functional

COc1cc(OC)cc(-n2sc3ccccc3c2=O)c1
MIC (Staphylococcus aureus [1]): 0.5 mg/L (≈ 1.74 µM)
MIC (Staphylococcus aureus [2]): 1 mg/L (≈ 3.48 µM)
MIC (Staphylococcus aureus [3]): ≤ 0.25 mg/L
Activity (Staphylococcus aureus [4]): 40%
MIC (Staphylococcus aureus [5]): 2 mg/L (≈ 6.96 µM)
MIC (Staphylococcus aureus [6]): 2 mg/L (≈ 6.96 µM)
MIC [7]: 0.25 mg/L (≈ 0.87 µM)
MIC (Staphylococcus aureus [8]): 1 mg/L (≈ 3.48 µM)
MIC (Enterococcus faecalis [9]): 2 mg/L (≈ 6.96 µM)
MIC (Staphylococcus aureus [10]): 0.5 mg/L (≈ 1.74 µM)
MIC (Staphylococcus aureus [11]): 0.5 mg/L (≈ 1.74 µM)
MIC (Staphylococcus aureus [12]): 0.5 mg/L (≈ 1.74 µM)
Activity [13]: 50%
MIC (Staphylococcus aureus [14]): ≤ 0.25 mg/L
MIC (Staphylococcus aureus [15]): ≤ 0.25 mg/L
MIC (Staphylococcus aureus [16]): 1 mg/L (≈ 3.48 µM)
Activity [17]: > 20%
MIC (Staphylococcus aureus [18]): 2 mg/L (≈ 6.96 µM)
MIC (Staphylococcus aureus [19]): 2 mg/L (≈ 6.96 µM)
MIC (Staphylococcus aureus [20]): 0.5 mg/L (≈ 1.74 µM)
MIC (Listeria monocytogenes): 2 mg/L (≈ 6.96 µM)
MIC (Staphylococcus aureus [21]): ≤ 0.25 mg/L
MIC (Staphylococcus aureus [22]): ≤ 0.25 mg/L
MIC (Staphylococcus aureus [23]): 2 mg/L (≈ 6.96 µM)
MIC (Staphylococcus aureus [24]): ≤ 0.25 mg/L
MIC (Staphylococcus aureus [25]): ≤ 0.25 mg/L
MIC (Staphylococcus aureus [26]): 1 mg/L (≈ 3.48 µM)
MIC (Staphylococcus aureus [27]): 2 mg/L (≈ 6.96 µM)
MIC (Staphylococcus aureus [28]): 0.5 mg/L (≈ 1.74 µM)
MIC (Enterococcus): 0.5 mg/L (≈ 1.74 µM)
MIC (Enterococcus faecium): 3.9 mg/L (≈ 13.6 µM)
MIC (Staphylococcus aureus [29]): 1 mg/L (≈ 3.48 µM)
MIC [30]: 2 mg/L (≈ 6.96 µM)
MIC (Staphylococcus aureus [31]): ≤ 0.25 mg/L
MIC (Enterococcus faecalis [32]): 7.8 mg/L (≈ 27.1 µM)
MIC (Staphylococcus aureus [33]): 1 mg/L (≈ 3.48 µM)
MIC (Staphylococcus aureus [34]): 0.5 mg/L (≈ 1.74 µM)
MIC (Staphylococcus aureus [35]): ≤ 0.25 mg/L

CCCCCCCCn1sc2ccccc2c1=O
MIC (Staphylococcus aureus [1]): 1 mg/L (≈ 3.8 µM)
Activity (Staphylococcus aureus [36]): Active
MIC (Staphylococcus aureus [2]): 1 mg/L (≈ 3.8 µM)
MIC (Staphylococcus aureus [3]): 0.5 mg/L (≈ 1.9 µM)
Activity (Staphylococcus aureus [4]): 40%
Activity (Staphylococcus aureus [37]): Active
MIC (Staphylococcus aureus [5]): 1 mg/L (≈ 3.8 µM)
MIC (Staphylococcus aureus [6]): 3.9 mg/L (≈ 14.8 µM)
MIC [7]: 1 mg/L (≈ 3.8 µM)
MIC (Staphylococcus aureus [8]): 1 mg/L (≈ 3.8 µM)
Activity (Mus musculus): Non-Toxic
MIC (Enterococcus faecalis [9]): > 125 mg/L
MIC (Staphylococcus aureus [10]): 1 mg/L (≈ 3.8 µM)
MIC (Staphylococcus aureus [11]): 3.9 mg/L (≈ 14.8 µM)
MIC (Staphylococcus aureus [12]): 2 mg/L (≈ 7.59 µM)
MIC (Staphylococcus aureus [14]): 2 mg/L (≈ 7.59 µM)
MIC (Staphylococcus aureus [15]): 1 mg/L (≈ 3.8 µM)
MIC (Staphylococcus aureus [16]): 1 mg/L (≈ 3.8 µM)
Activity [38]: Active
Activity [17]: > 20%
MIC (Staphylococcus aureus [18]): 1 mg/L (≈ 3.8 µM)
MIC (Staphylococcus aureus [19]): 1 mg/L (≈ 3.8 µM)
Activity (Staphylococcus aureus [39]): Active
hemolysis at 1 h [40]: ≤ 20%
MIC (Staphylococcus aureus [20]): 1 mg/L (≈ 3.8 µM)
MIC (Listeria monocytogenes): 1 mg/L (≈ 3.8 µM)
MIC (Staphylococcus aureus [21]): ≤ 0.25 mg/L
MIC (Staphylococcus aureus [22]): 0.5 mg/L (≈ 1.9 µM)
MIC (Staphylococcus aureus [23]): 2 mg/L (≈ 7.59 µM)
MIC (Staphylococcus aureus [24]): 1 mg/L (≈ 3.8 µM)
MIC (Staphylococcus aureus [25]): 1 mg/L (≈ 3.8 µM)
MIC (Staphylococcus aureus [26]): 1 mg/L (≈ 3.8 µM)
MIC (Staphylococcus aureus [27]): 1 mg/L (≈ 3.8 µM)
MIC (Staphylococcus aureus [28]): 1 mg/L (≈ 3.8 µM)
MIC (Enterococcus): 0.5 mg/L (≈ 1.9 µM)
MIC (Enterococcus faecium): 2 mg/L (≈ 7.59 µM)
MIC (Staphylococcus aureus [29]): ≤ 0.25 mg/L
MIC [30]: 2 mg/L (≈ 7.59 µM)
MIC (Staphylococcus aureus [31]): 0.5 mg/L (≈ 1.9 µM)
MIC (Enterococcus faecalis [32]): > 125 mg/L
Activity (Staphylococcus aureus [41]): Active
MIC (Staphylococcus aureus [33]): 1 mg/L (≈ 3.8 µM)
MIC (Staphylococcus aureus [34]): 1 mg/L (≈ 3.8 µM)
MIC (Staphylococcus aureus [35]): 0.5 mg/L (≈ 1.9 µM)
